Legend:
[1] = target: 5-hydroxytryptamine receptor 1B (Rattus norvegicus, UniProt P28564); assay: In vitro inhibitory concentration against radioligand [3H]5-HT binding to 5-hydroxytryptamine 1B receptor in rat striatal membrane; assay type: cell membranes, Striatum
Procedure, shortened: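 Striatum came from decapitated male rats (~150 g). Membranes were washed in 50 mM Tris-HCl pH 7.4 with a 10 min preincubation at 37 °C. Incubation buffer had 4 mM CaCl2, 0.1% ascorbic acid and 10 μM pargyline. [3H]5-HT 2 nM final, 30 min at 25 °C; nonspecific binding with 5-HT 10 μM. Bound ligand collected by filtration and scintillation-counted; IC50 by curve fitting.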

[2] = target: T1, Serotonin 3 (5-HT3) receptor (Rattus norvegicus, UniProt P35563+Q9JJ16); assay: In vitro inhibitory concentration against radioligand [3H]BRL-43694 binding to 5-hydroxytryptamine 3 receptor in rat cortical membrane; assay type: cell membranes
T1 sequence (P35563 whole entry): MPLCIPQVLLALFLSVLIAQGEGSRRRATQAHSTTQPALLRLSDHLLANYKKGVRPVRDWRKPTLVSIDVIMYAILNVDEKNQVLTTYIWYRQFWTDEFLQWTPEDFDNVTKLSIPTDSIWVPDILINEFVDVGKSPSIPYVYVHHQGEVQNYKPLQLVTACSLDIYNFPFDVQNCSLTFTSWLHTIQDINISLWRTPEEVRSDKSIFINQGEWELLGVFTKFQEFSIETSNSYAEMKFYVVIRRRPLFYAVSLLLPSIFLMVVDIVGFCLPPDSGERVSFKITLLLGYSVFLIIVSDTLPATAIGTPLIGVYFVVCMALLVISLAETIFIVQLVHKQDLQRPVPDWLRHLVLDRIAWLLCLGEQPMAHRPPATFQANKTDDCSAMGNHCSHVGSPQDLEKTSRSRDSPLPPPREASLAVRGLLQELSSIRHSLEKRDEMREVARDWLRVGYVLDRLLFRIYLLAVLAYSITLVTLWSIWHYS
T1 sequence (Q9JJ16 whole entry): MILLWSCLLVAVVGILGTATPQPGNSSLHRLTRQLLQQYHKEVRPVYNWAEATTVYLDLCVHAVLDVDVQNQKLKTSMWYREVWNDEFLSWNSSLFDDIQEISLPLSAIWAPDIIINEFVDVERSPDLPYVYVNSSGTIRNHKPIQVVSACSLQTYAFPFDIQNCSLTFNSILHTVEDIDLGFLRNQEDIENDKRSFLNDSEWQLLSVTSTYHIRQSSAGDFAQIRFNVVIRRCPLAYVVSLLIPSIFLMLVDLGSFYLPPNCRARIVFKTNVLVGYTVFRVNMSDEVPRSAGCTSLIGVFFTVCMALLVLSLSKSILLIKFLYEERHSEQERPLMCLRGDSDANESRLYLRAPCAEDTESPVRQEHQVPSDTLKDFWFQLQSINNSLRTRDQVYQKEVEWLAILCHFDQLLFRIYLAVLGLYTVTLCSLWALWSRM
Procedure, shortened: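 Rat cortex was homogenized in 50 mM Hepes-HCl pH 7.5, then incubated in 50 mM Hepes-HCl pH 7.4 with 10 μM pargyline. [3H]-BRL43694 1 nM final, 30 min at 25 °C; nonspecific binding with GR38032 10 μM. Filtration through GF/B, liquid scintillation counting, IC50 from dose-inhibition curves.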

D(1A) dopamine receptor = D(1A) dopamine receptor (Rattus norvegicus, UniProt P18901); assay: In vitro inhibitory concentration against radioligand [3H]SCH-23390 binding to Dopamine receptor D1 in rat striatal membrane; assay type: cell membranes, Striatum
Procedure, shortened: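 Rat striatal membranes were incubated in 50 mM Tris-HCl pH 7.1 containing 10 μM pargyline, 120 mM NaCl, 5 mM KCl, 2 mM CaCl2, 1 mM MgCl2 and 0.1% ascorbic acid. [3H]SCH23390 0.4 nM final, 15 min at 37 °C; nonspecific binding with (-)-cis-flupentixol 10 μM. Filtered and counted; IC50 by curve analysis.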

[3] = target: 5-hydroxytryptamine receptor 1B (Rattus norvegicus) (UniProt P28564); assay: Compound at 10E-5 M was tested in vitro for the inhibition of radioligand [3H]5-HT binding to 5-hydroxytryptamine 1B receptor in rat striatal membrane; assay type: cell membranes; settings: Striatum
5-hydroxytryptamine receptor 1B (Rattus norvegicus), sequence (P28564 whole entry): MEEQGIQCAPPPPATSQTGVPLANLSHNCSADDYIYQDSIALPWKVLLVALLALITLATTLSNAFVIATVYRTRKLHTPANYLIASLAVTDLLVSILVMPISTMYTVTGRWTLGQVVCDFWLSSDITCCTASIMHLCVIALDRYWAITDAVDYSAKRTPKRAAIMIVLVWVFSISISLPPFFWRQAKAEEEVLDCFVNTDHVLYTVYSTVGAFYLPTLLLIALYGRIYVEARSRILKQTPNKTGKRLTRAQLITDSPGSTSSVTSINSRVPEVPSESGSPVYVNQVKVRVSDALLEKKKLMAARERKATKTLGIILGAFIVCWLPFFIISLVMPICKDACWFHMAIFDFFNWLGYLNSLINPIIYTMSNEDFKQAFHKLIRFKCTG

[4] = target: Serotonin 1a (5-HT1a) receptor/Adrenergic receptor alpha-1 (Rattus norvegicus) (UniProt P15823+P23944+P43140+P19327); assay: Selectivity for alpha-1-adrenergic receptor to that of 5-HT1A receptor.; assay type: protein assay
Procedure, shortened: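 Ratio of IC50 at α1-adrenoceptors ([3H]prazosin, rat cortex) to IC50 at 5-HT1A receptors ([3H]-8-OH-DPAT, rat hippocampus). Each IC50 came from radioligand displacement curves.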

5-hydroxytryptamine receptor 1B, sequence (P28564 whole entry): as above

Row | IC50 [1] | IC50 [2] | IC50 (D(1A) dopamine receptor) | inhibition [3] | Selectivity [4] | Compound
1 | 0.7 µM | 0.8 µM | 0.4 µM |  |  | COc1ccccc1N1CCN(CCCSc2nc3sc(C)c(C)c3c(=O)n2N)CC1
2 | 1.4 µM | 0.6 µM | 0.8 µM |  |  | COc1ccccc1C1CCN(CCCSc2nc3sc(C)c(C)c3c(=O)n2N)CC1
3 |  | 0.02 µM | 0.6 µM | < 50% | 74 | Cc1sc2nc(SCCCN3CCN(c4ncccn4)CC3)n(N)c(=O)c2c1C
